# Laboratory results reported in ChEMBL document CHEMBL1124524, “Organic phosphorus compounds. 2. Synthesis and coronary vasodilator activity of (benzothiazolylbenzyl) phosphonate derivatives” (1989).
# Tested on: Cavia porcellus
# Test: Maximum increase in the coronary flow of isolated guinea pig heart when a dose of 10 ug/heart is administered
# Format: functional
# Procedure, shortened: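 Langendorff-perfused isolated guinea pig heart, with Krebs-Henseleit fluid gassed with 95% O2/5% CO2, at 34 ± 1 °C and 60 cm H2O perfusion pressure. Compound was dissolved in propylene glycol at 100 μg/mL and infused at 0.1 mL/min. Coronary flow was read by electromagnetic flowmeter before and after infusion and expressed as percentage gain; mean ± SE of five experiments.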
row,SMILES,Max increase in coronary flow
1,CCOP(=O)(OCC)OCc1ccc(-c2nc3ccccc3s2)cc1,47.7%
2,CCOP(=O)(Cc1ccc(-c2nc(-c3ccccc3)c(-c3ccccc3)s2)cc1)OCC,23%
3,CCOP(=O)(OCC)c1ccc(-c2nc3ccccc3s2)cc1,27.2%
4,CCOP(=O)(Cc1ccc(-c2nc3ccccc3[nH]2)nc1)OCC,27.1%
5,CCOP(=O)(CCc1ccc(-c2nc3ccccc3s2)cc1)OCC,40.7%
6,CCOP(=O)(/C=C/c1ccc(-c2nc3ccccc3s2)cc1)OCC,49.5%
7,CCOP(=O)(CCOc1ccc(-c2nc3ccccc3s2)cc1)OCC,27.2%
8,CCOP(=O)(Cc1ccc(-c2nc3ccccc3s2)s1)OCC,51.1%
9,CCOP(=O)(Cc1ccc(-c2nc3ccccc3s2)nc1)OCC,94%
10,CCOP(=O)(Cc1cccnc1)OCC,21.4%
11,CCOP(=O)(Cc1ccc(-c2nc(-c3ccccc3)cs2)cc1)OCC,60.3%
12,CCOP(=O)(Cc1ccc(-c2nc3ccccc3o2)nc1)OCC,38.7%
13,CCOP(=O)(Cc1ccc(-c2nccs2)nc1)OCC,23.2%
14,CCOP(=O)(Cc1ccc(-c2nc3ccccc3s2)cc1)OCC [FOSTEDIL],79.9%
